Assay results as given in ChEMBL document CHEMBL1156138, “Identification of novel agonists of the integrin CD11b/CD18” (Bioorg Med Chem Lett, 2009).

What was measured:
Integrin alpha-M/beta-2 = Integrin alpha-M/beta-2 (Homo sapiens, UniProt P05107+P11215); experiment: Agonist activity at CD11b/CD18 expressed in K562 cells assessed as increase in cell adhesion to fibrinogen; format: functional, cell-based
Procedure, shortened: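 K562 cells stably transfected with wild-type CD11b/CD18 were tested for compound-induced adhesion to immobilized fibrinogen. The assay was a no-wash cell-adhesion format in TBS containing 1 mM each Ca2+ and Mg2+. Compounds were tested over a range of concentrations. EC50 was taken as the concentration giving a 50% increase in cell adhesion.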

[1] = Selectivity ratio for CD11b/CD18 over CD11a/CD18

Sequence of Integrin alpha-M/beta-2 (P05107 23-769 limits assumed, other chains not shown): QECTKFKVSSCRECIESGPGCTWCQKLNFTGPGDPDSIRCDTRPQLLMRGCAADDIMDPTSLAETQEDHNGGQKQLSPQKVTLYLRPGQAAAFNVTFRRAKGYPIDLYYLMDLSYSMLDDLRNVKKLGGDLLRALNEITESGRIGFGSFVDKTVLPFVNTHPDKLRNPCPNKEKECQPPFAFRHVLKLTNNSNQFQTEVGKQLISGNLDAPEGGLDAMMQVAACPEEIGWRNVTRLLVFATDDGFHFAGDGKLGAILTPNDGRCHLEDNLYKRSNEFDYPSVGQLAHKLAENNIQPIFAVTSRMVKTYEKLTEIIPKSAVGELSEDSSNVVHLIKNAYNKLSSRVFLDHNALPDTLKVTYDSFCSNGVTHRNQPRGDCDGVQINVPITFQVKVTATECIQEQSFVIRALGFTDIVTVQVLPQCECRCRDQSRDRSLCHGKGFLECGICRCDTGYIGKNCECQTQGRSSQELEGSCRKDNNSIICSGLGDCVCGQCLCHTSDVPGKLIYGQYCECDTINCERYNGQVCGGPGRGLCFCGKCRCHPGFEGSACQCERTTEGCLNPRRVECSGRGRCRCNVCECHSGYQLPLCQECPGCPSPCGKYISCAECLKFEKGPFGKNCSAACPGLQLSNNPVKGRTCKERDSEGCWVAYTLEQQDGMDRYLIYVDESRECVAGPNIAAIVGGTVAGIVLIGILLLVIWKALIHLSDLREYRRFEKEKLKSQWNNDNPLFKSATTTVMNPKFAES

EC50 (Integrin alpha-M/beta-2; read-out: EC50) | EC50 (Integrin alpha-M/beta-2; k562) | Structure (SMILES) | also measured
35.6 µM |  | O=C(CN1C(=O)S/C(=C\c2ccc(-c3ccc(Cl)cc3Cl)o2)C1=O)c1ccccc1 | 
 | Not Active | Cc1ccc(/C=C2\SC(=O)N(C)C2=O)o1 | 
> 50 µM |  | O=C1S/C(=C\c2ccc(-c3ccc(Cl)cc3Cl)o2)C(=O)N1c1ccccc1 | 
18 µM |  | Cc1cccc(NC(=O)CN2C(=O)/C(=C/c3ccc(Cc4ccco4)o3)SC2=S)c1 | 
 | Not Active | COC(=O)CN1C(=O)S/C(=C\c2ccc(Sc3ccccc3)o2)C1=O | 
40.9 µM |  | CCOC(=O)CN1C(=O)S/C(=C\c2ccc(-c3cc(C(=O)O)ccc3Cl)o2)C1=O | 
 | Not Active | CCOC(=O)CN1C(=O)S/C(=C\c2ccc(N3CCOCC3)o2)C1=O | 
13.6 µM |  | CCOC(=O)CN1C(=O)S/C(=C\c2ccc(-c3ccc(Cl)cc3Cl)o2)C1=O | Ratio [1]: 2
10.5 µM |  | CCOC(=O)CN1C(=O)S/C(=C\c2ccc(-c3ccccc3)o2)C1=O | 
> 50 µM |  | CCOC(=O)CN1C(=O)S/C(=C\c2ccc(-c3ccc(Cl)c(C(=O)O)c3)o2)C1=O | 
22.3 µM |  | Cc1cccc(NC(=O)CN2C(=O)S/C(=C\c3ccc(-c4ccccc4)o3)C2=O)c1 | 
23.2 µM |  | CCOC(=O)CN1C(=O)S/C(=C\c2ccc(N3CCCC3)o2)C1=O | 
 | Not Active | CCOC(=O)CN1C(=O)S/C(=C\c2ccc(-c3ccc(C(=O)O)cc3C)o2)C1=O | 
 | Not Active | O=C(CN1C(=O)S/C(=C\c2ccc(-c3ccc(Cl)cc3Cl)o2)C1=O)Nc1ccccc1F | 
> 50 µM |  | Cc1ccc(C(=O)CN2C(=O)S/C(=C\c3ccc(-c4ccc(Cl)cc4)o3)C2=O)cc1 | 
 | Not Active | COC(=O)C(C)N1C(=O)S/C(=C\c2ccc(-c3ccc(Cl)cc3Cl)o2)C1=O (configuration not stated) | 
 | Not Active | CCCN1C(=O)S/C(=C\c2ccc(-c3ccc(Cl)cc3Cl)o2)C1=O | 
40.4 µM |  | CCOC(=O)CN1C(=O)S/C(=C\c2ccc(-c3ccc(Br)cc3)o2)C1=O | 
 | Not Active | NS(=O)(=O)c1ccc(N2C(=O)S/C(=C\c3ccc(Cc4ccccc4)o3)C2=O)cc1 | 
 | Not Active | COC(=O)CN1C(=O)S/C(=C\c2ccc(-c3ccc(C(=O)O)cc3)o2)C1=O | 
18.6 µM |  | CCOC(=O)CN1C(=O)S/C(=C\c2ccc(-c3ccc(C)cc3Br)o2)C1=O | 
